Results from ChEMBL document CHEMBL1133614, “Novel radiotracers for imaging the serotonin transporter by positron emission tomography: synthesis, radiosynthesis, and in vitro and ex vivo evaluation of (11)C-labeled 2-(phenylthio)araalkylamines” (J Med Chem, 2000).

Columns and labels:
[1] = organism: Rattus norvegicus; test: Biodistribution of radioactivity in rat striatum upon Tail-Vein injection of [11C]-labeled compound after 15 min; format: ADME, organism-based; details: in vivo, iv, 0.25 h
[2] = organism: Rattus norvegicus; test: Biodistribution of radioactivity in rat thalamus upon Tail-Vein injection of [11C]-labeled compound after 60 min; format: ADME, organism-based; details: in vivo, iv, 1 h
[3] = organism: Rattus norvegicus; test: Biodistribution of radioactivity in rat hypothalamus upon Tail-Vein injection of [11C]-labeled compound after 60 min; format: ADME, organism-based; details: in vivo, iv, 1 h
[4] = organism: Rattus norvegicus; test: Biodistribution of radioactivity in rat cortex upon Tail-Vein injection of [11C]-labeled compound after 30 min; format: ADME, organism-based; details: in vivo, iv, 0.5 h
[5] = biological target: Sodium-dependent dopamine transporter (Homo sapiens, UniProt Q01959); test: In vitro binding affinity on cloned Dopamine transporter
Sequence of Sodium-dependent dopamine transporter (Q01959 whole entry): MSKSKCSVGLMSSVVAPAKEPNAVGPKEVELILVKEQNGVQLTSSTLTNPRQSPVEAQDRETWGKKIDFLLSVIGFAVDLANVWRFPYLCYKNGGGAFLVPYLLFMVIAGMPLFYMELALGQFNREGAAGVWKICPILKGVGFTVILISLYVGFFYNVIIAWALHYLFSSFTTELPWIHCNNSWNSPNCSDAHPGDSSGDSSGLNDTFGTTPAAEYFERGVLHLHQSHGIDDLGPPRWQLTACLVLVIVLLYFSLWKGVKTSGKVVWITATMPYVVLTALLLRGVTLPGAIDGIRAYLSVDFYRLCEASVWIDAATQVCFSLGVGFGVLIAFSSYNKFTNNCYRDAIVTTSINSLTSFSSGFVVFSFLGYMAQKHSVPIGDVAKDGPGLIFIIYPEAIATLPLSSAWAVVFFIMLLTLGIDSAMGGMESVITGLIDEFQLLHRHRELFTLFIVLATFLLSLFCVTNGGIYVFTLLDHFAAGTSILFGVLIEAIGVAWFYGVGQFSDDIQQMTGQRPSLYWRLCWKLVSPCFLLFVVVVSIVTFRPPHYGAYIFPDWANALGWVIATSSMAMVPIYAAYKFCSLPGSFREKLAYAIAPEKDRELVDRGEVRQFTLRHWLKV
Outline: (§1)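 Competition binding in triplicate on membranes from cloned human transporters. Radioligands: SERT [3H]paroxetine 0.2 nM with 10.3 µg protein, NET [3H]nisoxetine 1.0 nM with 16.9 µg, DAT [3H]WIN 35,428 1.0 nM with 6.2 µg. Buffer 50 mM Tris-Cl pH 7.4 with 150 mM NaCl/5 mM KCl (SERT, NET) or 100 mM NaCl (DAT). Incubated 40 min at 37 °C, then filtered on PEI-soaked GF/B filters. Nonspecific binding set with duloxetine 1 µM (SERT), desipramine 10 µM (NET) or nomifensine 10 µM (DAT). IC50 from nonlinear fit; Ki by Cheng-Prusoff.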

[6] = organism: Rattus norvegicus; test: Biodistribution of radioactivity in rat blood upon Tail-Vein injection of [11C]-labeled compound after 60 min; format: ADME, organism-based; details: in vivo, iv, 1 h
[7] = organism: Rattus norvegicus; test: Biodistribution of radioactivity in rat hypothalamus upon Tail-Vein injection of [11C]-labeled compound after 5 min; format: ADME, organism-based; details: in vivo, iv
[8] = organism: Rattus norvegicus; test: Biodistribution of radioactivity in rat cortex upon Tail-Vein injection of [11C]-labeled compound after 5 min; format: ADME, organism-based; details: in vivo, iv
[9] = organism: Rattus norvegicus; test: Biodistribution of radioactivity in rat striatum upon Tail-Vein injection of [11C]-labeled compound after 5 min; format: ADME, organism-based; details: in vivo, iv
[10] = organism: Rattus norvegicus; test: Biodistribution of radioactivity in rat cerebellum upon Tail-Vein injection of [11C]-labeled compound after 15 min; format: ADME, organism-based; details: in vivo, iv, 0.25 h
[11] = organism: Rattus norvegicus; test: Biodistribution of radioactivity in rat hippocampus upon Tail-Vein injection of [11C]-labeled compound after 5 min; format: ADME, organism-based; details: in vivo, iv
[12] = organism: Rattus norvegicus; test: Biodistribution of radioactivity in rat thalamus upon Tail-Vein injection of [11C]-labeled compound after 5 min; format: ADME, organism-based; details: in vivo, iv
[13] = Half-life of washout rate of radioactivity from the cerebellum.; format: ADME, tissue-based
Outline: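 Rats received the 11C tracer by tail vein (3-30 MBq, 350-450 ng, buffered saline), 3 per time point. Cerebellar radioactivity (%ID/g) was followed over time after injection, and the half-life of its washout was derived from that time course.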

[14] = organism: Rattus norvegicus; test: Biodistribution of radioactivity in rat cerebellum upon Tail-Vein injection of [11C]-labeled compound after 5 min; format: ADME, organism-based; details: in vivo, iv
[15] = biological target: Sodium-dependent noradrenaline transporter (Homo sapiens, UniProt P23975); test: In vitro binding affinity on cloned Norepinephrine transporter
Sequence of Sodium-dependent noradrenaline transporter (P23975 whole entry): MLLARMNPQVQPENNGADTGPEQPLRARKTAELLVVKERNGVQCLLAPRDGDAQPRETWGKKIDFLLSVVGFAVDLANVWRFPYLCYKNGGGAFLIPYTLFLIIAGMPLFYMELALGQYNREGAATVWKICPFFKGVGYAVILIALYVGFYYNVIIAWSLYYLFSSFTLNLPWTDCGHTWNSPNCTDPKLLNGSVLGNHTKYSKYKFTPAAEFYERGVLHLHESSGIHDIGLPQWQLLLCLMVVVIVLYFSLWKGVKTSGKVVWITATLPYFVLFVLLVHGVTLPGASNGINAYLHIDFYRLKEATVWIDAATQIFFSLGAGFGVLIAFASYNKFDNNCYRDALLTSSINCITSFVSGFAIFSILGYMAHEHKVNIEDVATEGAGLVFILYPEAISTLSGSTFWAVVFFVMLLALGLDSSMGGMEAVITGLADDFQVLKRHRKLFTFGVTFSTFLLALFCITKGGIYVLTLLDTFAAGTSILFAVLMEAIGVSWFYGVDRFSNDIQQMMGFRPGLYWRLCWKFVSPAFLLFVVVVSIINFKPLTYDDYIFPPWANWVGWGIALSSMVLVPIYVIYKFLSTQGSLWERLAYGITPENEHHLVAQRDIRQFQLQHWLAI
Outline: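 Competition binding in triplicate on membranes from cloned human transporters. Buffer 50 mM Tris-Cl pH 7.4 with 150 mM NaCl/5 mM KCl (SERT, NET) or 100 mM NaCl (DAT). Incubated 40 min at 37 °C, then filtered on PEI-soaked GF/B filters. Nonspecific binding set with duloxetine 1 µM (SERT), desipramine 10 µM (NET) or nomifensine 10 µM (DAT). IC50 from nonlinear fit; Ki by Cheng-Prusoff.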

[16] = organism: Rattus norvegicus; test: Biodistribution of radioactivity in rat hippocampus upon Tail-Vein injection of [11C]-labeled compound after 15 min; format: ADME, organism-based; details: in vivo, iv, 0.25 h
[17] = organism: Rattus norvegicus; test: Biodistribution of radioactivity in rat blood upon Tail-Vein injection of [11C]-labeled compound after 30 min upon; format: ADME, organism-based; details: in vivo, iv, 0.5 h
[18] = organism: Rattus norvegicus; test: Biodistribution of radioactivity in rat blood upon Tail-Vein injection of [11C]-labeled compound after 15 min; format: ADME, organism-based; details: in vivo, iv, 0.25 h
[19] = organism: Rattus norvegicus; test: Biodistribution of radioactivity in rat hypothalamus upon Tail-Vein injection of [11C]-labeled compound after 30 min; format: ADME, organism-based; details: in vivo, iv, 0.5 h
[20] = organism: Rattus norvegicus; test: Biodistribution of radioactivity in rat hippocampus upon Tail-Vein injection of [11C]-labeled compound after 30 min; format: ADME, organism-based; details: in vivo, iv, 0.5 h
[21] = organism: Rattus norvegicus; test: Biodistribution of radioactivity in rat cortex upon Tail-Vein injection of [11C]-labeled compound after 15 min; format: ADME, organism-based; details: in vivo, iv, 0.25 h
[22] = organism: Rattus norvegicus; test: Biodistribution of radioactivity in rat striatum upon Tail-Vein injection of [11C]-labeled compound after 60 min; format: ADME, organism-based; details: in vivo, iv, 1 h
[23] = organism: Rattus norvegicus; test: Biodistribution of radioactivity in rat hippocampus upon Tail-Vein injection of [11C]-labeled compound after 60 min; format: ADME, organism-based; details: in vivo, iv, 1 h
[24] = biological target: Sodium-dependent serotonin transporter (Homo sapiens, UniProt P31645); test: In vitro binding affinity on cloned Serotonin transporter; outline: as §1
Sequence of Sodium-dependent serotonin transporter (P31645 whole entry): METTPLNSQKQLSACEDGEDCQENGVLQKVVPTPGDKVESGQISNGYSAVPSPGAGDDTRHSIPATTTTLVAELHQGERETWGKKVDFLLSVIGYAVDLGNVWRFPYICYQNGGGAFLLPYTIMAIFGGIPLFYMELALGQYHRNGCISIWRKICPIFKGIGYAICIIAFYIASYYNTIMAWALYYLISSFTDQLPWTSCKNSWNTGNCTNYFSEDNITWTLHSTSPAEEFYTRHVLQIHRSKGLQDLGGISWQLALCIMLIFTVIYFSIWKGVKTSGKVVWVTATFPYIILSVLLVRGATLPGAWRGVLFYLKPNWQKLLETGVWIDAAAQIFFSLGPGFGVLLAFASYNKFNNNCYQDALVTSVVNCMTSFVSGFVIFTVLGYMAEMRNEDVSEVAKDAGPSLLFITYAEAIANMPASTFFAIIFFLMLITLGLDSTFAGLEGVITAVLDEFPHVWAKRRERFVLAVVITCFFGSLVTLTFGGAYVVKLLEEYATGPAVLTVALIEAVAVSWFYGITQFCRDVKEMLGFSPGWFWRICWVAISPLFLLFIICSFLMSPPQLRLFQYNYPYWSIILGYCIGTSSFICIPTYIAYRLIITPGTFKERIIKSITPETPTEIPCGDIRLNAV

[25] = organism: Rattus norvegicus; test: Biodistribution of radioactivity in rat striatum upon Tail-Vein injection of [11C]-labeled compound after 30 min; format: ADME, organism-based; details: in vivo, iv, 0.5 h
[26] = Log P at pH 7.4; format: physicochemical; details: buffer, read-out: logD
Outline: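 Partition of the radiolabelled compound between 1-octanol and 0.02 M phosphate buffer at pH 7.4.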

[27] = organism: Rattus norvegicus; test: Biodistribution of radioactivity in rat blood upon Tail-Vein injection of [11C]-labeled compound after 5 min; format: ADME, organism-based; details: in vivo, iv
[28] = organism: Rattus norvegicus; test: Biodistribution of radioactivity in rat thalamus upon Tail-Vein injection of [11C]-labeled compound after 15 min; format: ADME, organism-based; details: in vivo, iv, 0.25 h
[29] = organism: Rattus norvegicus; test: Biodistribution of radioactivity in rat cortex upon Tail-Vein injection of [11C]-labeled compound after 60 min; format: ADME, organism-based; details: in vivo, iv, 1 h
[30] = organism: Rattus norvegicus; test: Biodistribution of radioactivity in rat cerebellum upon Tail-Vein injection of [11C]-labeled compound after 30 min; format: ADME, organism-based; details: in vivo, iv, 0.5 h
[31] = organism: Rattus norvegicus; test: Biodistribution of radioactivity in rat thalamus upon Tail-Vein injection of [11C]-labeled compound after 30 min; format: ADME, organism-based; details: in vivo, iv, 0.5 h
[32] = organism: Rattus norvegicus; test: Biodistribution of radioactivity in rat hypothalamus upon Tail-Vein injection of [11C]-labeled compound after 15 min; format: ADME, organism-based; details: in vivo, iv, 0.25 h
[33] = organism: Rattus norvegicus; test: Biodistribution of radioactivity in rat cerebellum upon Tail-Vein injection of [11C]-labeled compound after 60 min; format: ADME, organism-based; details: in vivo, iv, 1 h
[34] = organism: Rattus norvegicus; test: Biodistribution of radioactivity in rat cortex upon Tail-Vein injection of [11C]-labeled compound after 45 min; format: ADME, organism-based; details: in vivo, iv, 0.75 h
[35] = organism: Rattus norvegicus; test: Biodistribution of radioactivity in rat hypothalamus upon Tail-Vein injection of [11C]-labeled compound after 45 min; format: ADME, organism-based; details: in vivo, iv, 0.75 h
[36] = organism: Rattus norvegicus; test: Biodistribution of radioactivity in rat thalamus upon Tail-Vein injection of [11C]-labeled compound after 45 min; format: ADME, organism-based; details: in vivo, iv, 0.75 h
[37] = organism: Rattus norvegicus; test: Biodistribution of radioactivity in rat hippocampus upon Tail-Vein injection of [11C]-labeled compound after 45 min; format: ADME, organism-based; details: in vivo, iv, 0.75 h
[38] = organism: Rattus norvegicus; test: Biodistribution of radioactivity in rat blood upon Tail-Vein injection of [11C]-labeled compound after 45 min; format: ADME, organism-based; details: in vivo, iv, 0.75 h
[39] = organism: Rattus norvegicus; test: Biodistribution of radioactivity in rat cerebellum upon Tail-Vein injection of [11C]-labeled compound after 45 min; format: ADME, organism-based; details: in vivo, iv, 0.75 h
[40] = organism: Rattus norvegicus; test: Biodistribution of radioactivity in rat striatum upon Tail-Vein injection of [11C]-labeled compound after 45 min; format: ADME, organism-based; details: in vivo, iv, 0.75 h
[41] = organism: Rattus norvegicus; test: Biodistribution of radioactivity in rat blood upon Tail-Vein injection of [11C]-labeled compound after 30 min; format: ADME, organism-based; details: in vivo, iv, 0.5 h

SMILES	ID/g [1] [%]	ID/g [2] [%]	ID/g [3] [%]	ID/g [4] [%]	Ki [5] [µM]	ID/g [6] [%]	ID/g [7] [%]	ID/g [8] [%]	ID/g [9] [%]	ID/g [10] [%]	ID/g [11] [%]	ID/g [12] [%]	T1/2 [13] [min]	ID/g [14] [%]	Ki [15] [µM]	ID/g [16] [%]	ID/g [18] [%]	ID/g [19] [%]	ID/g [20] [%]	ID/g [21] [%]	other results
CN(C)Cc1ccccc1Sc1ccc(C(F)(F)F)cc1N	1.02	0.89	0.99	0.98	2.04	0.12	1.02	1.09	1.05	0.7	0.92	1.07	32.3	0.92	1.2	0.91	0.21	1.23	0.88	1.06	ID/g [17]: 0.21%; ID/g [22]: 0.72%; ID/g [23]: 0.75%; Ki [24]: 0.00033 µM; ID/g [25]: 0.99%; logD [26]: 3.77; ID/g [27]: 0.35%; ID/g [28]: 1.06%; ID/g [29]: 0.69%; ID/g [30]: 0.47%; ID/g [31]: 1.07%; ID/g [32]: 1.17%; ID/g [33]: 0.28%
COc1ccc(Sc2ccccc2CN(C)C)c(N)c1	1.07	0.48	0.63	0.7	2.65	0.07	1.22	1.37	1.19	0.52	1.09	1.12	18.8	0.8	1.99	0.98	0.17	1.08	0.74	1.11	ID/g [34]: 0.54%; ID/g [35]: 0.89%; ID/g [36]: 0.71%; ID/g [37]: 0.56%; ID/g [38]: 0.1%; ID/g [39]: 0.2%; ID/g [22]: 0.38%; ID/g [40]: 0.58%; ID/g [23]: 0.38%; Ki [24]: 0.00189 µM; ID/g [25]: 0.76%; logD [26]: 2.83; ID/g [27]: 0.3%; ID/g [28]: 1.13%; ID/g [29]: 0.36%; ID/g [30]: 0.27%; ID/g [31]: 0.83%; ID/g [32]: 1.31%; ID/g [41]: 0.13%; ID/g [33]: 0.1%
